Experimental findings from PubChem BioAssay AID651952 (The Scripps Research Institute Molecular Screening Center, 2012) are described below.

Each structure is given as a SMILES string. In all, about 2,400 compounds went through this assay and about 940 (39%) were called active. Only a sample is shown. Values without a mark were called inactive.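 The calls were made as follows: active = inhibition above the plate's mean compound inhibition plus 3 SD, computed per plate (cut at about 22% in these data); inactive = the rest.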

As a reminder, the inhibition is the relative decrease from the control value, in per cent.

The experiment in a line: inhibition of ATP-evoked calcium response in CHO-Ga16 cells, counter-screen for TAAR1 agonist project, cell-based, fluorescence (AID 651952).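 Also: 0% = EC80 ATP with DMSO and 100% = DMSO wells without ATP.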 The settings on record: CHO-Ga16 ATP-induced calcium, Fluo-8 fluorescence; at 3 µM; active compounds read high. The procedure, abridged: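 Also added: EC80 ATP stimulus. Test system: parental CHO cells stably overexpressing Gα16, lacking hTAAR1. Incubation: 17–24 h seeding, dye 75 min 37 °C, 30 min RT. Measure: percent inhibition from peak-to-pre-ATP-basal fluorescence ratio, scaled between controls. Repeats: three replicates. Technique: Fluo-8 calcium fluorescence.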
As to `Cc1cccc(NC(=O)C(C)N2C(=O)C3C4CC(C(Br)C4Br)C3C2=O)c1` (centres undefined), the inhibition is 43.9% (active).

On to `C[C@H](NC(=O)c1ccccc1)C(=O)OCC(=O)c1c[nH]c2ccccc12`, for which the inhibition is -1.32%.

Turning to `NC(=O)C1=C[C@H](c2csc3ccccc23)C[C@H](OCc2ccc(CO)cc2)O1`, the inhibition is 36.5% (active).

In the case of `Cc1ccc(S(=O)(=O)N(CC(=O)N2CCc3ccccc3C2)c2cccc(Cl)c2)cc1`, the inhibition was 18.1%.

As to `c1ccc(CCN2CN=C(Nc3nc4ccccc4o3)NC2)cc1`, the inhibition was -0.52%.

Turning to `CCCCCc1c(-c2cccc(Br)c2)ncn1CCc1ccccc1OC`, the inhibition was 25.3% (active).

With `O=C(Nc1ccncc1)Nc1ccc(F)cc1`, the inhibition was 12.7%.

As to `CC(Oc1ccc2ccccc2c1)C(=O)NNC(=S)NC(=O)c1ccco1` (centres undefined), the inhibition was 52.4% (active).

For the compound `O=C(Nc1cccc(NC(=O)c2ccc(Br)cc2)c1)c1ccccc1`, the inhibition was 2.95%.

On to `S=C(NCCCc1cnc[nH]1)NCCCN(Cc1ccc(Cl)c(Cl)c1)c1ccc(Br)cn1`, for which the inhibition is 48.6% (active).

In the case of `O=Cc1c(NCCc2cccc(F)c2)c2ccccc2[nH]c1=O`, the inhibition was 5.51%.

`COc1ccc(C(=O)NNC(=S)NC(=O)c2ccccc2)cc1`: the inhibition was 44.3% (active).

With `COc1ccc2cc(-c3[nH]ncc3CNCCn3nc(C)cc3C)ccc2c1`, the inhibition is 4.6%.

In the case of `CCc1ccccc1S(=O)(=O)Cc1ccc(C(=O)NCCc2ccccc2)o1`, the inhibition is 8.92%.

For `COc1ccc(Cl)cc1C(=O)NNC(=S)NC(=O)/C=C/c1ccco1`, the inhibition is 55.5% (active).

With `O=C(NCCc1ccccc1)C(=O)NCC1OCCN1S(=O)(=O)c1cccs1` (centres undefined), the inhibition was 10.6%.

`O=C(Nc1ccc(Cl)cc1)N1CCc2[nH]c3ccccc3c2C1`: the inhibition is 14.7%.

As for `CC(C)(C)CC(=O)Nc1nc(C(N)Cc2ccc(C(F)(F)F)cc2)cs1` (centres undefined), the inhibition was 54.9% (active).

With `COc1ccc(OC)c(NC(=S)N2CCc3ccccc3C2)c1`, the inhibition is 5.63%.

As to `O=C(c1noc2c1CCCC2)N1CCc2ccccc2C1`, the inhibition is 2.82%.

For `c1ccc(Nc2nc(N3CCOCC3)c3ccccc3n2)cc1`, the inhibition was 28.7% (active).

`COc1cc(OC)cc(C(=O)N[C@H](C(=O)OCC(=O)NC(C)c2ccccc2)C(C)C)c1` (some centres undefined): the inhibition is 6.73%.

For `Nc1nnn(CC(=O)N/N=C/c2ccccc2)n1`, the inhibition was 0.58%.

With `O=C1C=C(c2ccc(Cl)cc2)C(=O)N1Nc1ccccc1`, the inhibition was 79.5% (active).

Consider `COc1ccc(C(N)c2csc(NC(=O)Nc3cccc(C(F)(F)F)c3)n2)cc1` (centres undefined), for which the inhibition is 41.8% (active).

`CN(C)c1ccc(/C=C2\NC(=S)N(Cc3ccccc3)C2=O)cc1`: the inhibition is 71.1% (active).

Regarding `CCCc1ccc(OCC(=O)NNC(=S)NC(=O)c2ccco2)cc1`, the inhibition is 50.6% (active).

With `O=C(NCCc1ccccc1)/C(=C\c1ccc([N+](=O)[O-])cc1)NC(=O)c1ccccc1`, the inhibition was 9.72%.

Take `NC(c1ccccc1)c1csc(NC(=O)Nc2cccc(C(F)(F)F)c2)n1` (centres undefined): the inhibition is 48% (active).

As for `CCCCC(=O)NNC(=S)NC(=O)C(c1ccccc1)c1ccccc1`, the inhibition was 91% (active).

Regarding `COc1cccc(-c2cnc(OC(C)(C)C)nc2OC(C)(C)C)c1`, the inhibition was 4.69%.

Take `c1ccc(-c2csc(N3CCc4ccccc4C3)n2)cc1`: the inhibition is 0.61%.

Turning to `Nc1nonc1-n1nnc(C(=O)N/N=C/c2ccc(Cl)cc2)c1-c1ccc2c(c1)OCO2`, the inhibition was -0.91%.

Turning to `CCCOc1ccc(-c2c(C(=O)N/N=C/c3ccco3)nnn2-c2nonc2N)cc1`, the inhibition was 8.77%.

For `CSc1nc(N)c(C#N)c(-c2ccccc2Cl)c1C#N`, the inhibition is 23.4% (active).

On to `OC(CNCCc1ccc(Cl)cc1Cl)COc1ccccc1` (centres undefined), for which the inhibition was 16.3%.

`COc1cc(OC)c(-n2cc(-c3ccc(Cl)cc3)[nH]c2=O)cc1Cl`: the inhibition is 47.5% (active).

With `CC(NC(=O)c1cc(-c2ccccc2)on1)c1ccccc1` (centres undefined), the inhibition is 17.1%.

`COCCCn1c(Cc2csc(Nc3cccc(Cl)c3)n2)nnc1SCC(=O)OC1CCCCC1`: the inhibition is 6.89%.

Take `CCCCCC(=O)NC(=S)NNC(=O)c1ccc([N+](=O)[O-])cc1`: the inhibition is 51.5% (active).

On to `Cc1cc2nc3c(=O)[nH]c(=O)nc-3n(C[C@H](O)[C@H](O)[C@H](O)CO)c2cc1C`, for which the inhibition was 60.5% (active).

With `CCCCc1c(-c2ccc(Br)cc2)ncn1CCc1ccccc1OC`, the inhibition was 23.5% (active).

Turning to `Cc1ccc(NC(=O)CCN2CCc3ccccc3C2)cc1`, the inhibition was 10.1%.

Consider `CCC(C(=O)Nc1ccc(C(C)C)cc1)c1ccccc1` (centres undefined), for which the inhibition is 68% (active).

With `Cn1c(=O)c(=O)n(C)c2cc(S(=O)(=O)NCCc3ccccc3)ccc21`, the inhibition was -3.68%.

As for `C#CCOc1ccc(/C=C2/C(=O)NN(c3ccccc3)C2=O)cc1OC`, the inhibition was 9.41%.

As to `S=C(NCCc1ccccc1)N1CCn2cccc2C1c1ccncc1` (centres undefined), the inhibition was 21.8% (active).

In the case of `CCCCOc1ccc(CSC(=N)N)cc1[N+](=O)[O-]`, the inhibition is 17.7%.

Take `Oc1ccc2ccc3cccc[n+]3c2c1`: the inhibition is 33.9% (active).

As to `CCCn1c(O)c(CN2CCCC(C)C2)c(C)c(C#N)c1=O` (centres undefined), the inhibition was 11.4%.

As to `O=C(/C=C/[C@H]1O[C@@H](n2cnc3c(NC(=O)c4ccccc4)ncnc32)[C@H](O)[C@@H]1O)NCc1ccccc1`, the inhibition was 7.32%.

As to `CN(C)CCCN(C(=O)c1ccc(S(=O)(=O)N2CCCCCC2)cc1)c1nc2ccc(Br)cc2s1`, the inhibition is 43% (active).

Turning to `NC(Cc1ccccc1)c1csc(Nc2cc(Oc3ccccc3)ncn2)n1` (centres undefined), the inhibition was 34.3% (active).

For the compound `c1ccc2c(c1)OCC(CNc1ncnc3nc[nH]c13)O2` (centres undefined), the inhibition was 103% (active).

On to `CCCCCc1c(Cc2ccccc2)ncn1CCc1ccccc1OC`, for which the inhibition is 30.6% (active).

Turning to `O=C(CSc1nc(-c2ccco2)cc(C(F)(F)F)n1)NCc1cccs1`, the inhibition was 3.17%.

In the case of `O=C(O)C1C2C=CC(O2)C1C(=O)NCCc1cccc(Cl)c1` (centres undefined), the inhibition was 7.32%.

As for `Cc1ccc(Cl)cc1N1CCN(C(=O)c2cccc3c(=O)c(C)c(-c4ccccc4)oc23)CC1`, the inhibition was 69.8% (active).

On to `Cc1ccn2c(=O)c(C(=O)NCCC3=CCCCC3)c(O)nc2c1`, for which the inhibition was -3.36%.
